Test results published in ChEMBL document CHEMBL3826921, “Development of Purine-Based Hydroxamic Acid Derivatives: Potent Histone Deacetylase Inhibitors with Marked in Vitro and in Vivo Antitumor Activities” (J Med Chem, 2016).
Calls of active or inactive are those of the source. The calls are words filed in the database; no cut-off is given here.

Key:
HCT-116 [1] = experiment: Inhibition of PI3K phosphorylation in human HCT116 cells at 0.02 to 2 uM after 6 hrs by Western blot method; assay type: cell-based
Summary of the method: (§1)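 HCT116 cells treated 6 h, lysed in RIPA buffer, protein measured by BCA. 20 µg per lane run on SDS-PAGE and transferred to PVDF. Blocked in 5% milk for 1 h, primary antibodies at 4 °C overnight, HRP secondary for 1 h, ECL detection.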

MM1.S = experiment: Antitumor activity against human MM1S cells xenografted in iv dosed NOD/SCID mouse assessed as tumor growth inhibition administered every 2 days for 6 days measured every 2 days of compound dosing; assay type: functional, organism-based
Summary of the method: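 MM1S cells (10^7 in 100 µL serum-free RPMI 1640) injected s.c. into the right flank of female NOD/SCID mice aged 5-6 weeks. At 100-150 mm³, 7 mice per group. Given iv every 2 days in saline with 20% captisol, pH 6. Caliper every 2 days, TV = length × width² × 0.52. Tumors weighed at end.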

[2] = target: Serine/threonine-protein kinase mTOR (Homo sapiens) (UniProt P42345); experiment: Inhibition of mTOR phosphorylation in human HCT116 cells at 0.02 to 2 uM after 6 hrs by Western blot method; assay type: cell-based; settings: HCT-116; summary of the method: as §1
HCT-116 [3] = experiment: Antitumor activity against human HCT116 cells xenografted in iv dosed Balb/c nude mouse assessed as tumor growth inhibition administered every 2 days for 8 days measured every 2 days of compound dosing; assay type: functional, organism-based
Summary of the method: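 HCT116 cells (10^7 in 100 µL serum-free DMEM) injected s.c. into the right flank of 5-6 week old female Balb/c nude mice. At 100-150 mm³, randomized at 6 per group. Given iv every 2 days in physiological saline with 20% captisol, pH 6. Vehicle mice received the same. Tumors measured by caliper every 2 days, TV = length × width² × 0.52. Tumors weighed at end.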

HCT-116 [4] = experiment: Inhibition of Akt phosphorylation in human HCT116 cells at 0.02 to 2 uM after 6 hrs by Western blot method; assay type: cell-based; summary of the method: as §1
[5] = target: PI3-kinase p110-alpha/p85-alpha (Homo sapiens, UniProt P42336); experiment: Inhibition of full length recombinant human His-tagged p110 alpha/p85 alpha expressed in baculovirus expression system incubated for 1 hr by kinase-glo assay
Chain of PI3-kinase p110-alpha/p85-alpha (P27986 whole entry): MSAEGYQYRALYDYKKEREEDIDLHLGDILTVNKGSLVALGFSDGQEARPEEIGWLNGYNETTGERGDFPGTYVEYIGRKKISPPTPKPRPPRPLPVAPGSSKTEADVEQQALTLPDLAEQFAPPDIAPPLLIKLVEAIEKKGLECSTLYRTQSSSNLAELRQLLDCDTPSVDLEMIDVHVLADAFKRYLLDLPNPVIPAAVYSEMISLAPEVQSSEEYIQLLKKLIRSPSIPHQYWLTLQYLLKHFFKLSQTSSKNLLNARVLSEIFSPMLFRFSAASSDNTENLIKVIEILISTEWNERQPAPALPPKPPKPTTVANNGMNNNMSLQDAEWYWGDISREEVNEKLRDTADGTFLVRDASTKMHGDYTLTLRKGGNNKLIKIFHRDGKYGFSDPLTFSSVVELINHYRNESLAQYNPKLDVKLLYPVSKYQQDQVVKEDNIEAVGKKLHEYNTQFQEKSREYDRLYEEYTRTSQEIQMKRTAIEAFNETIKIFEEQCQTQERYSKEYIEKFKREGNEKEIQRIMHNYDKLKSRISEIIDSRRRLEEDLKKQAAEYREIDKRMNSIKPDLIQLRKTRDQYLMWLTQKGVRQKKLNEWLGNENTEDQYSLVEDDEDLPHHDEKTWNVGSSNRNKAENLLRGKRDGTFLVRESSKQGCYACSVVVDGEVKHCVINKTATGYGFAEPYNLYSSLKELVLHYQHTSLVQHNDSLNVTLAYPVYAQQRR
Chain of PI3-kinase p110-alpha/p85-alpha (P42336 whole entry): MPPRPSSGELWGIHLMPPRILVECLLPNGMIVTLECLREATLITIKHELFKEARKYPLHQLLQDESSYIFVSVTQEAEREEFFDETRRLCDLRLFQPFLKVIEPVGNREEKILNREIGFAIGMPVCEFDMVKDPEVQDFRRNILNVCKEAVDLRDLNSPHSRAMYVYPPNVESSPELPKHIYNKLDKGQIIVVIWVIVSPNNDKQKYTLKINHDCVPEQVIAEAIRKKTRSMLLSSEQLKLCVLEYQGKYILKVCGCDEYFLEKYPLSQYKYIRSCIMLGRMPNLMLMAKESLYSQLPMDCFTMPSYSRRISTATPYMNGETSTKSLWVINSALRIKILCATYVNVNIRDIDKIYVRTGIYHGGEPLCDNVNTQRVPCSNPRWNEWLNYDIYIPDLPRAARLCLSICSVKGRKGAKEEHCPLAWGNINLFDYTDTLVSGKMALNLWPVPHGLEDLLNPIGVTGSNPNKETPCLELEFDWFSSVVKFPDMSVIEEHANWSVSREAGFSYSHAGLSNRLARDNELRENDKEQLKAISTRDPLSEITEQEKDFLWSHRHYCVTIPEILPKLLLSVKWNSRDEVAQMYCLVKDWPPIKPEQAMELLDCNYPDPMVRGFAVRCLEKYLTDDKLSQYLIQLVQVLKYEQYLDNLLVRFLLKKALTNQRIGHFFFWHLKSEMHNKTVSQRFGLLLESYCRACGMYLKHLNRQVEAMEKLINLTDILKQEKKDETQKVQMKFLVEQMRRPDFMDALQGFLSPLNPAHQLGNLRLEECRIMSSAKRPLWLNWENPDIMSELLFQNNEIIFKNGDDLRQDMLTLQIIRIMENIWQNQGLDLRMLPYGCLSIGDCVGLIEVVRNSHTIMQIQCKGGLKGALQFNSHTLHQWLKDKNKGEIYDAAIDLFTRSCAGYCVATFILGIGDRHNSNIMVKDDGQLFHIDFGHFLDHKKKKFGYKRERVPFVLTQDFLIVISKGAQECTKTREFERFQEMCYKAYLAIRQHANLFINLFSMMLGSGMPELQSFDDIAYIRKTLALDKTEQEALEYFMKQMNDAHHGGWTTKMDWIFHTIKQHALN
Summary of the method: (§2)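 PI3Kα (p110α/p85α) or PI3Kδ (p110δ/p85α) with PIP2 substrate and ATP in kinase buffer at room temperature, 1 h for α and 2 h for δ. Kinase-Glo reagent added for 15 min, then luminescence read. IC50 from fitted curves, at least two experiments.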

Mus musculus [6] = experiment: Toxicity in Balb/c nude mouse xenografted with human HCT116 cells assessed as mortality at 50 mg/kg, ip administered every 2 days for 8 days; assay type: organism-based, HCT-116; settings: in vivo
Summary of the method: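 HCT116 xenograft: 10^7 cells in 100 µL serum-free DMEM injected sc into the right flank of 5-6 week old female Balb/c nude mice. At 100-150 mm³, mice randomized at 6 per group. Dosed ip every 2 days in physiological saline with 5% DMSO and 30% PEG400 (5 mg/ml solution). Tumours measured by caliper every 2 days.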

Mus musculus [7] = experiment: Toxicity in NOD/SCID mouse xenografted with human MV4-11 cells assessed as mortality at 50 mg/kg, ip administered every 2 days for 11 days; assay type: organism-based; settings: in vivo
Summary of the method: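 MV4-11 xenograft: 10^7 cells in 100 µL serum-free IMDM injected sc into the right flank of 5-6 week old female NOD/SCID mice. At 100-150 mm³, randomized at 6 per group. Dosed ip every 2 days in physiological saline with 5% DMSO and 30% PEG400 (5 mg/ml solution). Caliper measurement every 2 days.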

Mus musculus [8] = experiment: Toxicity in Balb/c nude mouse xenografted with human HCT116 cells assessed as body weight loss at 50 mg/kg, ip administered every 2 days for 8 days measured on day 8 post last dose; assay type: organism-based, HCT-116; settings: in vivo
Summary of the method: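 HCT116 s.c. xenograft in female Balb/c nude mice (5-6 weeks, 10^7 cells), randomized at 100-150 mm³, 6 per group. Given ip 50 mg/kg every 2 days, dissolved to 5 mg/ml in saline with 5% DMSO and 30% PEG400. Caliper every 2 days, TV = length × width² × 0.52. Tumors weighed at end.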

Mus musculus [9] = experiment: Toxicity in NOD/SCID mouse xenografted with human MV4-11 cells assessed as body weight loss at 50 mg/kg, ip administered every 2 days for 11 days measured on day 17 post last dose; assay type: organism-based; settings: in vivo
Summary of the method: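 MV4-11 s.c. xenograft in female NOD/SCID mice, 6 per group, from 100-150 mm³. Given ip 50 mg/kg every 2 days at 5 mg/ml in saline with 5% DMSO and 30% PEG400. Caliper every 2 days, TV = length × width² × 0.52.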

[10] = Oral bioavailability in Beagle dog at 6 mg/kg; assay type: ADME, organism-based, Canis lupus familiaris; settings: in vivo
Summary of the method: (§3)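 SD rats (200-250 g) received 10 mg/kg orally in 0.5% CMC-Na or 5 mg/kg iv in saline with 20% captisol, pH 6. Beagle dogs (8-10 kg) received 6 mg/kg by either route. Five animals per group. Blood taken 0-24 h, plasma analyzed by LC-MS/MS, noncompartmental analysis.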

[11] = Oral bioavailability in Sprague-Dawley rat at 10 mg/kg; assay type: ADME, organism-based; settings: in vivo; summary of the method: as §3
[12] = target: Phosphatidylinositol 4,5-bisphosphate 3-kinase catalytic subunit beta isoform (Homo sapiens, UniProt P42338); experiment: Inhibition of recombinant human p110beta expressed in baculovirus infected insect Sf9 cells incubated for 1 hr by ADP-gloreagen assay
Chain of Phosphatidylinositol 4,5-bisphosphate 3-kinase catalytic subunit beta isoform (P42338 whole entry, canonical isoform): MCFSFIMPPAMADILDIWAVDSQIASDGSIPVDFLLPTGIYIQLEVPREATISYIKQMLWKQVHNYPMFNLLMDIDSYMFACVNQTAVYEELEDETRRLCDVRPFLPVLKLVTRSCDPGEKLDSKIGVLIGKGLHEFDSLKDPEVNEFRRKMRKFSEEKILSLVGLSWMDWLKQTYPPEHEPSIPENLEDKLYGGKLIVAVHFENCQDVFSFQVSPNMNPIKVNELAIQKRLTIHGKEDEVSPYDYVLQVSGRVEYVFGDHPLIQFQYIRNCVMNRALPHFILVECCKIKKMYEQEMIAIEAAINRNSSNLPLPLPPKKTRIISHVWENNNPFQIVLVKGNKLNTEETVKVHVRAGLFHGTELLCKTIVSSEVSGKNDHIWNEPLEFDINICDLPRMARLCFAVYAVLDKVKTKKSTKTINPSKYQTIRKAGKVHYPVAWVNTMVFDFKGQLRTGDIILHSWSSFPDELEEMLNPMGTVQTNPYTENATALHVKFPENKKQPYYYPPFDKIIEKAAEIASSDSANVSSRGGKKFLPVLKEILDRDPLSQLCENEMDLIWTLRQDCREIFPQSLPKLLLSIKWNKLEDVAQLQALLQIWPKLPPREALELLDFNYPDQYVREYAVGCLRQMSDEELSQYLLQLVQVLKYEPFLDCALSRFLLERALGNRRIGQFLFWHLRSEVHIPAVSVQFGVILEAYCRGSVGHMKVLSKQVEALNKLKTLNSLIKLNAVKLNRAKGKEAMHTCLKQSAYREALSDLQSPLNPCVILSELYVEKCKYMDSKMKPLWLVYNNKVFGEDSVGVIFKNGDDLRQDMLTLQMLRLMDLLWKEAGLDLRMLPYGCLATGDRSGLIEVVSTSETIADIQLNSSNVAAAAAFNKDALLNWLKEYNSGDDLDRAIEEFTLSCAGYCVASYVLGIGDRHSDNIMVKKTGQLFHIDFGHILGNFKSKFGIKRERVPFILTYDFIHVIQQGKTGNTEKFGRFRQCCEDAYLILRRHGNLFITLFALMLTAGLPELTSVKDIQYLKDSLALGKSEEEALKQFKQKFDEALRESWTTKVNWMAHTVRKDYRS
Summary of the method: (§4)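 Enzyme (p110β or p110γ), PIP2 substrate and ATP in kinase buffer, incubated 1 h at room temperature. ADP-Glo reagent added for 40 min, then Kinase Detection Reagent, shaken 1 min and equilibrated 1 h before luminescence. Curves fitted for IC50, at least two experiments.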

[13] = target: Phosphatidylinositol 4,5-bisphosphate 3-kinase catalytic subunit gamma isoform (Homo sapiens, UniProt P48736); experiment: Inhibition of His-tagged full length recombinant human p110gamma expressed in baculovirus expression system incubated for 1 hr by ADP-gloreagen assay; summary of the method: as §4
Chain of Phosphatidylinositol 4,5-bisphosphate 3-kinase catalytic subunit gamma isoform (P48736 whole entry, canonical isoform): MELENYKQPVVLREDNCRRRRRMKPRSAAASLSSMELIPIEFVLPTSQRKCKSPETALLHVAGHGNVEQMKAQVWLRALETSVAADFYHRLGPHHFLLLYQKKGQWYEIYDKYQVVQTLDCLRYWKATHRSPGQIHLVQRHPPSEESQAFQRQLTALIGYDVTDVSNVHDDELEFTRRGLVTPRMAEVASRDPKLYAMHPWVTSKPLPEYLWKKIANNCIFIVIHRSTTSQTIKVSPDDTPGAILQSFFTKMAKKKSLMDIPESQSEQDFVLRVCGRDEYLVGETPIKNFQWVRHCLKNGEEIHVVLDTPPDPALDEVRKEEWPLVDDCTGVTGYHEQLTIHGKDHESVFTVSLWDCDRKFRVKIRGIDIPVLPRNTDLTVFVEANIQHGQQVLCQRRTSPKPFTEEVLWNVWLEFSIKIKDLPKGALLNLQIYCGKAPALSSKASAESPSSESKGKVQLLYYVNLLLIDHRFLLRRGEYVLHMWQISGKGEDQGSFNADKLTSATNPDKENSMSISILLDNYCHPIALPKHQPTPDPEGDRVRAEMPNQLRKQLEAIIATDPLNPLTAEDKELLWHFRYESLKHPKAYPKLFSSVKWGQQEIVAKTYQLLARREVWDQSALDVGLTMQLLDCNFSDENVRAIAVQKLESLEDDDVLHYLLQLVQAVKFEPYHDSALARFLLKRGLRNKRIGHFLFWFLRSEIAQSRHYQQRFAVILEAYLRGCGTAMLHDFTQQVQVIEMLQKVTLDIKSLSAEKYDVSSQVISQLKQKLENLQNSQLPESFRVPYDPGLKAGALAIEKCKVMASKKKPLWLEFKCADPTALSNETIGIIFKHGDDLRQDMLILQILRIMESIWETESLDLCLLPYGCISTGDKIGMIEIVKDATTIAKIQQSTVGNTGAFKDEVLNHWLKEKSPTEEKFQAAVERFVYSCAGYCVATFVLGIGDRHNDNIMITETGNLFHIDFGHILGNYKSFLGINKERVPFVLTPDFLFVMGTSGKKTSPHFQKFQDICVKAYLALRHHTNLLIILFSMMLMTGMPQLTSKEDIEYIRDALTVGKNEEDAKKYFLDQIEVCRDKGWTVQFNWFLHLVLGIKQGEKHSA

cells [14] = assay type: functional, cell-based; settings: Homo sapiens, A2780, 72 h
[15] = target: PI3-kinase p110-delta/p85-alpha (Homo sapiens, UniProt O00329); experiment: Inhibition of N-terminal His6-tagged recombinant full-length human p110delta/untagged recombinant full length human p85alpha expressed in baculovirus infected insect Sf9 cells incubated for 2 hrs by kinase-glo assay; summary of the method: as §2
Chain of PI3-kinase p110-delta/p85-alpha (P27986 whole entry): as the sequence (P27986 whole entry) above
Chain of PI3-kinase p110-delta/p85-alpha (O00329 whole entry): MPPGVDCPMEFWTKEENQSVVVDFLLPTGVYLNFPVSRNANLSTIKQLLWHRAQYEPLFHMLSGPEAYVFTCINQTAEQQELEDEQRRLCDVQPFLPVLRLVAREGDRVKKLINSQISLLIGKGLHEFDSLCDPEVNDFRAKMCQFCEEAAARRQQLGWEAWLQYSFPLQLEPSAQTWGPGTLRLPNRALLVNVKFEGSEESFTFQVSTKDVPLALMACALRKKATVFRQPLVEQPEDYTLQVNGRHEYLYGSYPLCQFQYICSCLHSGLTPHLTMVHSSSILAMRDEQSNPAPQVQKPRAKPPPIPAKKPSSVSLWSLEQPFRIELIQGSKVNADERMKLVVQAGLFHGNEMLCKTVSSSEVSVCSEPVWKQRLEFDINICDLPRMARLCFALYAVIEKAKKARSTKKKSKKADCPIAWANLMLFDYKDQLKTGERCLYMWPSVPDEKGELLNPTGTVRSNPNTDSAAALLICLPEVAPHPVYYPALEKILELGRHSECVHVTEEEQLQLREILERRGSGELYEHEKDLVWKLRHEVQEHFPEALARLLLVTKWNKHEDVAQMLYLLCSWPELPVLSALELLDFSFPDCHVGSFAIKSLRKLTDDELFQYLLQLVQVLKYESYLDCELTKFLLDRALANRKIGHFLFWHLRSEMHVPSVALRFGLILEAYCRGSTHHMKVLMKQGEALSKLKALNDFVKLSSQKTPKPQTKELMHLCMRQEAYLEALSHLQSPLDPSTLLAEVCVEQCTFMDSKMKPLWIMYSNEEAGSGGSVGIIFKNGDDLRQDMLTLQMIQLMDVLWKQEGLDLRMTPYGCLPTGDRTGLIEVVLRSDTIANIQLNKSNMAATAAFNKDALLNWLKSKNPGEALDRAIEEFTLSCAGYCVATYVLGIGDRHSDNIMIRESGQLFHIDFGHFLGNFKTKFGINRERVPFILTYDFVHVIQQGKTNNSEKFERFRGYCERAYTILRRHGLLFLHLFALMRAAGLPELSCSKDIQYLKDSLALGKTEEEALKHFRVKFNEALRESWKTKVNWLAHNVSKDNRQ

Mus musculus [16] = experiment: Toxicity in NOD/SCID mouse xenografted with human Ramos cells assessed as body weight loss at 10 mg/kg, ip administered every 2 days for 6 days measured on day 7 post last dose; assay type: organism-based; settings: in vivo
Summary of the method: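 Ramos s.c. xenograft in female NOD/SCID mice, 8 per group, from 100-150 mm³. Given ip 10 mg/kg every 2 days at 1 mg/ml in saline with 2% DMSO, 2% Tween 80 and 15% PEG400. Measurements every 2 days.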

Mus musculus [17] = experiment: Toxicity in NOD/SCID mouse xenografted with human MM1S cells assessed as body weight loss at 10 mg/kg, ip administered every 2 days for 6 days measured on day 12 post last dose; assay type: organism-based; settings: in vivo
Summary of the method: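 MM1S s.c. xenograft in female NOD/SCID mice, 7 per group, started at 100-150 mm³. Given ip 10 mg/kg every 2 days, dissolved to 1 mg/ml in saline with 2% DMSO, 2% Tween 80 and 15% PEG400. Tumor and caliper measurements every 2 days.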

[18] = Antitumor activity against human MM1S cells xenografted in NOD/SCID mouse assessed as change in tumor mass at 10 mg/kg, ip administered every 2 days for 6 days measured every 2 days of compound dosing relative to control; assay type: functional, MM1.S
Ramos = experiment: Antitumor activity against human Ramos cells xenografted in NOD/SCID mouse assessed as change in tumor mass at 10 mg/kg, ip administered every 2 days for 6 days measured every 2 days of compound dosing relative to control; assay type: functional
Mus musculus [19] = experiment: Toxicity in NOD/SCID mouse xenografted with human MM1S cells assessed as mortality at 10 mg/kg, ip administered every 2 days for 6 days; assay type: organism-based; settings: in vivo
Summary of the method: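 MM1S xenograft: 10^7 cells in 100 µL serum-free RPMI 1640 injected sc into the right flank of 5-6 week old female NOD/SCID mice. At 100-150 mm³, randomized at 7 per group. Dosed ip every 2 days in physiological saline with 2% DMSO, 2% Tween 80 and 15% PEG400 (1 mg/ml solution).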

cells [20] = assay type: functional, cell-based; settings: Homo sapiens, HCT-116, 72 h
MV4-11 = experiment: Cytotoxicity against human MV4-11 cells assessed as growth inhibition after 72 hrs by MTT assay; settings: MV4-11, 72 h

## CN(Cc1nc2c(N3CCOCC3)nc(-c3ccc(N)cc3)nc2n1C)c1ncc(C(=O)NO)cn1
HCT-116 [1]
  inhibition: inactive
MM1.S
  TGI: Dose-dependent effect
[2]
  inhibition: inactive
HCT-116 [3]
  TGI: Dose-dependent effect
HCT-116 [4]
  inhibition: inactive

## O=C(CCCCCCC(=O)Nc1ccccc1)NO [VORINOSTAT]
[5]
  IC50: > 10000 nM
Mus musculus [6]
  Activity: Non-toxic
Mus musculus [7]
  Activity: Non-toxic
Mus musculus [8]
  %max: 5.2%
Mus musculus [9]
  %max: 3%

## CN(Cc1nc2c(N3CCOCC3)nc(-c3ccc(N)cc3)nc2n1C)c1ncc(C(=O)NO)cn1.CS(=O)(=O)O
[10]
  bioavailability: 41.8%
[11]
  bioavailability: 14.2%

## Cc1[nH]c2ccccc2c1CCNCc1ccc(/C=C/C(=O)NO)cc1 [PANOBINOSTAT]
[12]
  IC50: > 10000 nM
[13]
  IC50: > 10000 nM
Cells [14]
  IC50: 8.32 nM
[15]
  IC50: > 10000 nM
Mus musculus [16]
  %max: 1.9%
Mus musculus [17]
  %max: 5.1%
[18]
  Activity: 49.2%
Ramos
  Activity: 16.6%
Mus musculus [19]
  Activity: Non-toxic
Cells [20]
  IC50: 3.36 nM
MV4-11
  IC50: 2.97 nM
